Data as given in ChEMBL document CHEMBL1126191, “New antiinflammatory agents. 2. 5-Phenyl-3H-imidazo[4,5-c][1,8]naphthyridin-4(5H)-ones: a new class of nonsteroidal antiinflammatory agents with potent activity like glucocorticoids” (J Med Chem, 1992).

What was measured:
[1] = tested on: Rattus norvegicus; experiment: Antiinflammatory effect (oral administration) on rat paw edema model (reversed passive Arthus reaction-induced paw edema) at 10 mg/kg; type: functional
Summary of the method: (§1)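 Reversed passive Arthus: male Wistar rats (~150 g, n=5) were dosed orally with compound in 5% arabic gum. Paw volume was measured by plethysmograph before dosing and 2 h after antigen. % inhibition was calculated vs controls, and ED50 came from log-dose linear regression.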

[2] = tested on: Mus musculus; experiment: Acute lethal toxicity (peroral administration), determined by observing the mortality for 7 days after the administration in mouse; type: organism-based; conditions: in vivo, po, 168 h
Summary of the method: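 Male dd mice of 20-25 g, three per group, given compound by mouth once. Mortality followed for 7 days, and the minimum lethal dose (MLD) was recorded in mg/kg po.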

[3] = tested on: Rattus norvegicus; experiment: Antiinflammatory effect in rat paw edema model following 50 mg/kg p.o. administration.; type: functional; conditions: route oral
[4] = tested on: Rattus norvegicus; experiment: Antiinflammatory effect (oral administration), on zymosan-induced rat paw edema at 25 mg/kg; type: functional
Summary of the method: (§2)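 Oral dosing in 5% arabic gum suspension to male Wistar rats (~150 g, n=5) 1 h before subplantar injection of 1% zymosan in saline into the hind paw. Paw volume was read by plethysmograph before dosing and 4 h after zymosan.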

[5] = tested on: Rattus norvegicus; experiment: Antiinflammatory effect (oral administration), on rat reversed passive Arthus reaction-induced paw edema at 5 mg/kg; type: functional; summary of the method: as §1
[6] = tested on: Rattus norvegicus; experiment: Antiinflammatory effect (oral administration) on rat paw edema model (reversed passive Arthus reaction-induced paw edema) at 5 mg/kg; type: functional; summary of the method: as §1
[7] = tested on: Rattus norvegicus; experiment: Antiinflammatory effect (oral administration) on rat paw edema model (zymosan-induced paw edema) at 50 mg/kg; type: functional; summary of the method: as §2
[8] = tested on: Rattus norvegicus; experiment: Antiinflammatory effect (oral administration) on rat paw edema model (carrageenan-induced paw edema) at 50 mg/kg; type: functional
[9] = tested on: Rattus norvegicus; experiment: Oral dose required for antiinflammatory effect on zymosan induced rat paw edema.; type: functional; summary of the method: as §2
[10] = tested on: Rattus norvegicus; experiment: Antiinflammatory effect of the compound(oral administration) on rat paw edema model(carrageenan-induced paw edema) at 50 mg/kg; type: functional
[11] = tested on: Rattus norvegicus; experiment: Dose of the compound (oral administration) showing antiinflammatory effect on rat paw edema model (carrageenan-induced paw edema, CPE); type: functional
[12] = tested on: Rattus norvegicus; experiment: Dose of the compound (oral administration) showing antiinflammatory effect on rat paw edema model (reversed passive Arthus reaction-induced paw edema, RPAR); type: functional; summary of the method: as §1
[13] = tested on: Rattus norvegicus; experiment: Antiinflammatory effect of the compound (oral administration) on rat paw edema model (reversed passive Arthus reaction-induced paw edema, RPAR); type: functional; summary of the method: as §1
[14] = tested on: Rattus norvegicus; experiment: Antiinflammatory effect of the compound(oral administration) on rat paw edema model(zymosan-induced paw edema) at 50 mg/kg; type: functional; summary of the method: as §2
[15] = tested on: Rattus norvegicus; experiment: Antiinflammatory effect (oral administration) on rat paw edema model (reversed passive Arthus reaction-induced paw edema) at 100 mg/kg; type: functional; summary of the method: as §1

| Structure (SMILES) | MLD [2] [mg/kg] | inhibition in vivo at 50 mg/kg [3] [%] | inhibition in vivo at 25 mg/kg [4] [%] | inhibition in vivo at 5 mg/kg [5] [%] | ED40 [9] [mg/kg] | inhibition in vivo at 50 mg/kg [10] [%] | ED40 [11] [mg/kg] | ED50 [12] [mg/kg] | further results |
| --- | --- | --- | --- | --- | --- | --- | --- | --- | --- |
| O=c1c2c(ncn2CCc2ccccc2)c2cccnc2n1-c1ccccc1 | > 300 | 2.2 | 25.7 | – | – | – | – | – | inhibition in vivo at 10 mg/kg [1]: 5.6% |
| O=c1c2c(ncn2Cc2ccccc2Cl)c2cccnc2n1-c1ccccc1 | – | 14.9 | 27.3 | 20.8 | – | – | – | – | – |
| CCN(CC)CCCn1cnc2c3cccnc3n(-c3ccccc3)c(=O)c21 | – | 7.2 | 17.4 | 11.1 | – | – | – | – | – |
| O=c1c2c(nc(-c3ccccc3)n2Cc2ccccc2)c2cccnc2n1-c1ccccc1 | – | – | – | – | – | – | – | – | inhibition in vivo at 5 mg/kg [6]: 1.2%; inhibition in vivo at 50 mg/kg [7]: -4%; inhibition in vivo at 50 mg/kg [8]: 0% |
| O=c1c2c(ncn2Cc2ccccc2)c2cccnc2n1-c1ccccc1 | > 300 | – | 68.3 | 79.7 | 0.37 | 63 | 5.3 | 0.47 | – |
| O=c1c2c(ncn2CCCN2CCOCC2)c2cccnc2n1-c1ccccc1 | – | – | 22.4 | -3.5 | – | 9.7 | – | – | – |
| CCn1cnc2c3cccnc3n(-c3ccccc3)c(=O)c21 | 100 | – | 77.5 | – | 1.6 | 58.2 | 13.9 | 1.9 | inhibition in vivo at 10 mg/kg [1]: 86.9% |
| Cn1cnc2c3cccnc3n(-c3ccccc3)c(=O)c21 | 100 | – | – | 45 | – | 40 | – | – | – |
| O=c1c2c(ncn2Cc2ccc(Cl)cc2)c2cccnc2n1-c1ccccc1 | > 300 | 21.3 | 42.8 | 15.1 | 20.3 | – | – | – | – |
| CC(C)n1cnc2c3cccnc3n(-c3ccccc3)c(=O)c21 | 200 | 43.1 | 62.4 | 13.3 | 12.7 | – | – | – | – |
| O=c1c2ncn(Cc3ccccc3)c2c2cccnc2n1-c1ccccc1 | > 300 | – | 4.7 | 1.5 | – | – | – | – | – |
| CC(c1ccccc1)n1cnc2c3cccnc3n(-c3ccccc3)c(=O)c21 (centres undefined) | > 300 | 3.5 | 1.6 | 14.9 | – | – | – | – | – |
| CC(C)Cn1cnc2c3cccnc3n(-c3ccccc3)c(=O)c21 | 300 | – | 69.7 | 61.8 | 0.19 | 57.4 | 9.1 | 0.97 | – |
| O=c1c2c(ncn2CCCO)c2cccnc2n1-c1ccccc1 | > 300 | – | 58.1 | 41.3 | 4.8 | 42.6 | 33.5 | 3.7 | – |
| CC(=O)OCCn1cnc2c3cccnc3n(-c3ccccc3)c(=O)c21 | > 300 | – | 41.6 | – | 19.4 | 42.2 | 40.3 | – | inhibition in vivo at 10 mg/kg [1]: 11.8% |
| O=C(O)Cn1cnc2c3cccnc3n(-c3ccccc3)c(=O)c21 | – | 10.8 | 5.1 | 3.3 | – | – | – | – | – |
| CCCCCCn1cnc2c3cccnc3n(-c3ccccc3)c(=O)c21 | > 300 | – | 33.5 | 51.1 | – | 35.2 | – | 4.9 | – |
| CC(C)n1cnc2c(=O)n(-c3ccccc3)c3ncccc3c21 | > 300 | – | – | 32 | – | – | – | – | – |
| C=CCn1cnc2c3cccnc3n(-c3ccccc3)c(=O)c21 | > 300 | – | 67.3 | 22.7 | 2.7 | 67.8 | 21.9 | – | – |
| Oc1c2ncnc-2c2cccnc2n1-c1ccccc1 | > 300 | – | – | 15.4 | – | – | – | – | – |
| Cc1ccc(C)c(Cn2cnc3c4cccnc4n(-c4ccccc4)c(=O)c32)c1 | – | 1.2 | 10.1 | -3.5 | – | – | – | – | – |

| Structure (SMILES) | MLD [2] [mg/kg] | inhibition in vivo at 50 mg/kg [3] [%] | inhibition in vivo at 25 mg/kg [4] [%] | inhibition in vivo at 5 mg/kg [5] [%] | ED40 [9] [mg/kg] | inhibition in vivo at 50 mg/kg [10] [%] | ED40 [11] [mg/kg] | ED50 [12] [mg/kg] | further results |
| --- | --- | --- | --- | --- | --- | --- | --- | --- | --- |
| CCCn1cnc2c3cccnc3n(-c3ccccc3)c(=O)c21 | 200 | – | 61.2 | – | 1.3 | 57.3 | 15.9 | 2 | Inhibition [13]: 74.4% |
| Cc1cccc(Cn2cnc3c4cccnc4n(-c4ccccc4)c(=O)c32)c1 | – | – | 33.3 | – | – | 18.4 | – | – | inhibition in vivo at 10 mg/kg [1]: 33.5% |
| CCOCCn1cnc2c3cccnc3n(-c3ccccc3)c(=O)c21 | > 300 | – | 57.4 | 50.3 | 6 | 56.7 | 15.5 | 3.2 | – |
| O=c1c2c(ncn2C/C=C/c2ccccc2)c2cccnc2n1-c1ccccc1 | > 300 | 26.3 | 34.2 | 17.5 | – | – | – | – | – |
| COc1ccc(Cn2cnc3c4cccnc4n(-c4ccccc4)c(=O)c32)cc1 | > 300 | 37.8 | 66.9 | 59.2 | 0.93 | – | – | 2.3 | – |
| CC(=O)Cn1cnc2c3cccnc3n(-c3ccccc3)c(=O)c21 | > 200 | – | 53.7 | 57.7 | 3.9 | 41.3 | 40 | 4.5 | – |
| CCn1cnc2c(=O)n(-c3ccccc3)c3ncccc3c21 | > 300 | – | 13.5 | 3.5 | – | – | – | – | – |
| CCOC(=O)Cn1cnc2c3cccnc3n(-c3ccccc3)c(=O)c21 | – | – | 5 | 9.9 | – | 23.1 | – | – | – |
| CC(O)Cn1cnc2c3cccnc3n(-c3ccccc3)c(=O)c21 (centres undefined) | 300 | – | 74.7 | 61.8 | 4.5 | 48 | 7.8 | 1.9 | – |
| O=c1c2c(ncn2Cc2cccc(Br)c2)c2cccnc2n1-c1ccccc1 | – | 26.9 | – | – | – | – | – | – | inhibition in vivo at 10 mg/kg [1]: 17.2% |
| O=c1c2c(ncn2Cc2cccc([N+](=O)[O-])c2)c2cccnc2n1-c1ccccc1 | – | 33.1 | 35.7 | 43.9 | – | – | – | – | – |
| O=c1c2c(ncn2Cc2ccc([N+](=O)[O-])cc2)c2cccnc2n1-c1ccccc1 | > 300 | 35.9 | 45.6 | 22.2 | 3.5 | – | – | – | – |
| O=c1c2c(ncn2CC2CCCCC2)c2cccnc2n1-c1ccccc1 | > 300 | 34.7 | 49.8 | – | 11.8 | – | – | 5.7 | inhibition in vivo at 10 mg/kg [1]: 62.9% |
| COC(=O)c1ccc(Cn2cnc3c4cccnc4n(-c4ccccc4)c(=O)c32)cc1 | – | – | – | 9.2 | – | 8.7 | – | – | inhibition in vivo at 50 mg/kg [14]: 9.9% |
| CCCCn1cnc2c3cccnc3n(-c3ccccc3)c(=O)c21 | 300 | – | 55.5 | 49.9 | 2.1 | 45.8 | 15.4 | 4.8 | – |
| Cc1nc2c3cccnc3n(-c3ccccc3)c(=O)c2n1Cc1ccccc1 | – | – | 19.2 | 6.5 | – | 4.7 | – | – | – |
| Cc1ccc(Cn2cnc3c4cccnc4n(-c4ccccc4)c(=O)c32)cc1 | > 300 | 39.2 | 56.2 | 67.4 | 3.5 | – | – | 1.9 | – |
| COc1cccc(Cn2cnc3c4cccnc4n(-c4ccccc4)c(=O)c32)c1 | – | 13 | 43.5 | – | – | – | – | – | inhibition in vivo at 10 mg/kg [1]: 24% |
| C[C@]12C=CC(=O)C=C1CC[C@@H]1[C@@H]2[C@@H](O)C[C@@]2(C)[C@H]1CC[C@]2(O)C(=O)CO [PREDNISOLONE] | > 300 | – | – | – | 1.2 | – | 4.7 | 74.2 | – |
| NC(=O)N1C(=O)/C(=C(\O)c2cccs2)c2cc(Cl)ccc21 [TENIDAP] | > 300 | – | – | – | 41.2 | – | 14.8 | – | inhibition in vivo at 100 mg/kg [15]: 4.8% |
